Assay results reported in ChEMBL document CHEMBL1127501, “TcO(PnA.O-1-(2-nitroimidazole)) [BMS-181321], a new technetium-containing nitroimidazole complex for imaging hypoxia: synthesis, characterization, and xanthine oxidase-catalyzed reduction” (J Med Chem, 1994).

Columns and labels:
xanthine oxidase [1] = test: (§1) Half life for the nitro group loss in xanthine oxidase enzyme assay in 5%DMF at 0.1 mM
[2] = molecular target: Xanthine dehydrogenase/oxidase (Bos taurus, UniProt P80457); test: Reaction rate was evaluated for the compound with hypoxanthine as reducing substrate in 5% DMF expressed as nM/min/unit XOD
Chain of Xanthine dehydrogenase/oxidase (P80457 whole entry): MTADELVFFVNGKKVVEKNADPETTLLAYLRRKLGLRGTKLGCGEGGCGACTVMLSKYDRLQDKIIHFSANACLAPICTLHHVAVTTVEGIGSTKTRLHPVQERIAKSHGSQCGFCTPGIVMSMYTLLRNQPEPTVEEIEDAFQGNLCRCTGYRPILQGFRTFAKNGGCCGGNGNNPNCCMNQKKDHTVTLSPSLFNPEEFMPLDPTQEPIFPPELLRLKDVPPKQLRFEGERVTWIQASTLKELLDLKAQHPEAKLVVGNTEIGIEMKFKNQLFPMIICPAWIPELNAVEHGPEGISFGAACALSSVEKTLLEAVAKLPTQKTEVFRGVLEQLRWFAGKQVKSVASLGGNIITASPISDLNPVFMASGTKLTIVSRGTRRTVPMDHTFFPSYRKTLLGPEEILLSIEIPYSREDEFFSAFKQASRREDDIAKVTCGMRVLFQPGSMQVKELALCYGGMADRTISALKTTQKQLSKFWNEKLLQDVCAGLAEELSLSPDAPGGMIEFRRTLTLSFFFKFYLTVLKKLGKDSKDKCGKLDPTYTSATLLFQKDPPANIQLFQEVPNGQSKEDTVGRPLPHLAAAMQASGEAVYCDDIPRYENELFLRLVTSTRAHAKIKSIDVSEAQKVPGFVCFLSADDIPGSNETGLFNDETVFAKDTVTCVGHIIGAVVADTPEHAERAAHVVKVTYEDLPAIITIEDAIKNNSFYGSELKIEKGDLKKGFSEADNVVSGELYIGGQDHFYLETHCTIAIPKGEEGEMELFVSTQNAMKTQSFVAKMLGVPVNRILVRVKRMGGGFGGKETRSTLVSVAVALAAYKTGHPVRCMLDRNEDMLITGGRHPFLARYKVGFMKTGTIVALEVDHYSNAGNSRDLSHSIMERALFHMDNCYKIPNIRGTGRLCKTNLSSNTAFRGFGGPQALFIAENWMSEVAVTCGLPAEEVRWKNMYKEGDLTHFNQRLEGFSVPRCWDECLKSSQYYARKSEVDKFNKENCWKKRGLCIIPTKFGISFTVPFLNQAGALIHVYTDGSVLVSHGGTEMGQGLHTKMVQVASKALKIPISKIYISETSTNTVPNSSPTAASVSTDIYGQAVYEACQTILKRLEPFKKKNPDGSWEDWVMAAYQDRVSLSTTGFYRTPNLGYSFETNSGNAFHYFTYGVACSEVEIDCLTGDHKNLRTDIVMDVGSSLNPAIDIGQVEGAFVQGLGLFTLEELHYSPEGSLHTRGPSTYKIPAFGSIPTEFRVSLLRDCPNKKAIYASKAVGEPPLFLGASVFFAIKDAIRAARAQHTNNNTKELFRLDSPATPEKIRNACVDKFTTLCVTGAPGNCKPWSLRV

[3] = Half life for the nitro group loss in xanthime oxidase enzyme assay in 5%DMF with no enzyme control at 0.1 mM; No reaction seen; type: ADME; conditions: 100 µM
[4] = Half life for the nitro group loss in xanthime oxidase enzyme assay in 5%DMF with no hypoxanthine control at 0.1 mM; No reaction seen; type: ADME; conditions: 100 µM
[5] = as §1; type: ADME; conditions: 100 µM
In short: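 Nitro compound at 100 µM with 4 mM hypoxanthine and 0.2 units/mL cow milk xanthine oxidase, in 0.1 M phosphate/EDTA pH 7.4 containing 5% DMF. Solutions were argon-deoxygenated before the enzyme was injected by gas-tight syringe. Loss of the 326 nm nitroimidazole absorbance was followed by UV/vis, and the half-life derived from the time course.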

xanthine oxidase [6] = test: Half life for the nitro group loss in xanthine oxidase enzyme assay in 0.2%DMF at 0.1 mM; type: ADME
In short: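 Anaerobic assay in argon-purged, septum-sealed cuvette: 100 µM nitro compound, 4 mM hypoxanthine, 0.2 units/mL bovine milk xanthine oxidase, 0.1 M phosphate/EDTA pH 7.4, 0.2% DMF final. Nitro absorbance at 326 nm read every 5 min and converted to concentration. Half-life taken from plots of log[% remaining] vs time.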

[7] = Half life for the nitro group loss in xanthine oxidase enzyme assay in 5 %DMF at 0.1 mM; No rection seen; type: ADME; conditions: 100 µM

Compound: COCC(O)Cn1ccnc1[N+](=O)[O-] (stereo not drawn) [MISONIDAZOLE]
- half-life at 100 µM (xanthine oxidase [1]): 1 h
- Rate [2]: 3.7 nM min-1 (unit XOD)-1

Compound: TcO(PnA.O-1-(2-nitroimidazole))
- Rate [2]: 1.5 nM min-1 (unit XOD)-1
- T1/2 [3]: Not Active
- T1/2 [4]: Not Active
- T1/2 [5]: 2 h

Compound: Cc1ncc([N+](=O)[O-])n1CCO [METRONIDAZOLE]
- half-life at 100 µM (xanthine oxidase [6]): > 20 h

Compound: TCO(PNAO)
- T1/2 [7]: Not Active
